Legend:
[1] = Selectivity index, ratio of IC50 for cytotoxicity in human NHDF cells to IC50 for cytotoxicity in human KB cells
Outline: (§1)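 Selectivity index is the IC50 in normal HDF fibroblasts divided by the IC50 in the given cancer line.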

[2] = tested on: HeLa; assay: Cytotoxicity in human HeLa cells assessed as reduction in cell viability incubated for 72 hrs by SRB assay; format: functional, cell-based
Outline: (§2)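 SRB assay of cell viability in human cancer lines (HeLa, KB, A549, U87, HepG2) and normal dermal fibroblasts (HDF). IC50 values are […] of three independent experiments.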

[3] = tested on: A549; assay: Cytotoxicity in human A549 cells assessed as reduction in cell viability incubated for 72 hrs by SRB assay; format: functional, cell-based; settings: A549, 72 h; outline: as §2
[4] = Drug metabolism in human HeLa cells assessed as 2',2'-difluoro-2'-deoxyuridine release incubated for 12 hrs by HPLC/MS method; format: ADME, cell-based
Outline: (§3)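 HeLa cells were incubated with the dimer at 37 °C for 12 h. Cell lysate was analysed by HPLC/MS for released gemcitabine, the deamination product dFdU and the thymidine-triazole fragment. A separately synthesized sample of the thymidine-triazole fragment was used as the reference.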

[5] = tested on: HepG2; assay: Cytotoxicity in human HepG2 cells assessed as reduction in cell viability incubated for 72 hrs by SRB assay; format: functional, cell-based; settings: HepG2, 72 h; outline: as §2
[6] = Selectivity index, ratio of IC50 for cytotoxicity in human NHDF cells to IC50 for cytotoxicity in human A549 cells; outline: as §1
[7] = Selectivity index, ratio of IC50 for cytotoxicity in human NHDF cells to IC50 for cytotoxicity in human U87 cells; outline: as §1
[8] = tested on: NHDF; assay: Cytotoxicity in human NHDF cells assessed as reduction in cell viability incubated for 72 hrs by SRB assay; format: cell-based; outline: as §2
[9] = Selectivity index, ratio of IC50 for cytotoxicity in human NHDF cells to IC50 for cytotoxicity in human HeLa cells; outline: as §1
[10] = tested on: U-87 MG; assay: Cytotoxicity in human U87 cells assessed as reduction in cell viability incubated for 72 hrs by SRB assay; format: functional, cell-based, U-87MG ATCC; outline: as §2
[11] = Drug metabolism in human HeLa cells assessed as 3'-[4-(hydroxymethyl)-(1,2,3-triazol-1-yl)]-3'-deoxythymidine release incubated for 12 hrs by HPLC/MS method; format: ADME, cell-based; outline: as §3
[12] = tested on: KB; assay: Cytotoxicity in human KB cells assessed as reduction in cell viability incubated for 72 hrs by SRB assay; format: functional, cell-based; outline: as §2
[13] = Selectivity index, ratio of IC50 for cytotoxicity in human NHDF cells to IC50 for cytotoxicity in human HepG2 cells; outline: as §1
[14] = Drug metabolism in human HeLa cells assessed as gemcitabine release incubated for 12 hrs by HPLC/MS method; format: ADME, cell-based; outline: as §3

Drug metabolism [4]: Metabolite_Notdetected
Drug metabolism [11]: Metabolite_Detected
Drug metabolism [14]: Metabolite_Detected
SMILES: Cc1cn([C@H]2C[C@H](n3cc(COC(=O)Nc4ccn([C@@H]5O[C@H](CO)[C@@H](O)C5(F)F)c(=O)n4)nn3)[C@@H](CO)O2)c(=O)[nH]c1=O
Ratio IC50 [1]: 4.32
IC50 [2]: 1520 nM
IC50 [3]: 1670 nM
IC50 [5]: 1530 nM
Ratio IC50 [6]: 4.01
Ratio IC50 [7]: 3.55
IC50 [8]: 6700 nM
Ratio IC50 [9]: 4.41
IC50 [10]: 1890 nM
IC50 [12]: 1550 nM
Ratio IC50 [13]: 4.38
